This is a sample that favours compounds with a hit; in the whole collection about 1.8% have one here.
CHRM4 PAM: positive allosteric modulators of human muscarinic M4 receptor | P08173 | CHO-K1 hM4/Gqi5, Fluo-8 calcium fluorescence, ACh EC20; 0% = ACh EC20, 100% = maximal ACh | activation, % at 3 µM | 360,000 tested, 0.4% active | AID 624126;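 active = activation above its plate's cutoff, the mean activation of sample wells plus 3 SD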
M4 ag: agonists of human muscarinic M4 receptor (CHRM4); CHO-K1 hM4/Gqi5, Fluo-8 calcium fluorescence; vehicle 0%, full acetylcholine response 100%; activation, % at 3 µM; 360,000 tested, 0.14% active; AID 624127;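 active = activation above the run mean over all test wells plus 3 SD, cut at about 32% in these data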;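 also: peak over basal fluorescence ratio per well then scaled between controls; 0% = DMSO wells and 100% = acetylcholine at EC100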
CHRM5 PAM: potentiates acetylcholine response at human M5 receptor | CHO-K1 hM5, Fluo-8 calcium, ACh EC20 PAM; 0% = ACh EC20, 100% = ACh EC100 | 360,000 tested, 0.3% active | P08912 | activation, % at 3 µM | AID 624038;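 active = activation above the run cutoff, the mean activation of all test compounds plus 3 SD, cut at about 18% in these data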
Target sequence (P08912 whole entry, looked up): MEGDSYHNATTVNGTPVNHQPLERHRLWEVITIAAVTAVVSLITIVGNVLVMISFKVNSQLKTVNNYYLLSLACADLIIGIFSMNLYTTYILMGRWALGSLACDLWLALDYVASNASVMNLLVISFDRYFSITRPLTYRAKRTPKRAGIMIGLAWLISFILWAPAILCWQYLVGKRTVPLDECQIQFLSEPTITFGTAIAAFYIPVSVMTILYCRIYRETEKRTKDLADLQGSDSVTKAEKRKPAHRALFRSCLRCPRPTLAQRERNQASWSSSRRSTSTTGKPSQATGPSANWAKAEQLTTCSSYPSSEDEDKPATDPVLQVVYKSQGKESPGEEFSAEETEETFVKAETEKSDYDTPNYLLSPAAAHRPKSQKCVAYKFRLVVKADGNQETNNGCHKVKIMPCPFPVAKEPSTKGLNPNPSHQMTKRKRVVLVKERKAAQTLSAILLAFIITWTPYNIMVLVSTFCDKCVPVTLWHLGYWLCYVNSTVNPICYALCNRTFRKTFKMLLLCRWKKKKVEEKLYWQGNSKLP
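system = human M5 receptor in CHO-K1 cells | compound = one concentration, 3 µM final (nominal) | schedule = Post-acetylcholine fluorescence recording 140 s | signal = Fluo-8 calcium dye fluorescence, kinetic read | benchmarks = low control EC20 acetylcholine (0%), high control EC100 acetylcholine (100%) | repeats = singlicate, one well per test compound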
M4 antag: CHRM4 antagonism in calcium assay; P08173; CHO-hM4 cells, ACh EC80, Fluo-8 calcium fluorescence; inhibition, % at 3 µM; 360,000 tested, 0.73% active; AID 624125;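 active = inhibition above its plate's cutoff, the mean inhibition of sample wells plus 3 SD, cut at about 27% in these data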;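 also: 0% = acetylcholine EC80 with DMSO and 100% = DMSO without agonist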
CHRM5 agonist: agonists of human muscarinic M5 receptor (CHRM5); P08912; CHO-K1 hM5 cells, Fluo-8 calcium fluorescence; 0% DMSO wells, 100% maximal acetylcholine response; activation, % at 3 µM; 360,000 tested, 0.19% active; AID 624037;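 active = activation above the run's mean over test compounds plus 3 SD, cut at about 23% in these data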;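 also: signal is peak over basal fluorescence ratio across the kinetic read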
M5 antag: blocks acetylcholine activation of human M5 receptor; P08912; inhibition, % at 3 µM; CHO-hM5 cells, Fluo-8 calcium fluorescence, ACh EC80; 360,000 tested, 0.59% active;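 active = inhibition above a per-plate cutoff, the mean of that plate's test compounds plus 3 SD, cut at about 27% in these data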;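 also: 0% = acetylcholine EC80 with DMSO and 100% = DMSO without agonist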
The depositor's hits bear a star; ! = repeats disagree.

SMILES	CHRM4 PAM	M4 ag	CHRM5 PAM	M4 antag	CHRM5 agonist	M5 antag
CCOC(=O)[C@]12Cc3ccc(C)cc3[C@H]1N(C1CCCCC1)C(=O)c1ccccc12	2	-3	13	6	11	6
Cc1ccc(C(O)(C(=O)OC(C)C)C(O)c2ccc(F)cc2)cc1 (configuration not stated)	-3	1	8	-11	-2	-6
CN(Cc1cccc(-c2ccncc2)c1)C(=O)Oc1ccccc1Cl	-11	20	-23	14	3	8
CN1CCN(Cc2ccccc2Sc2ccccc2)CC1	-38	7	-20	95*	-5	99*
CN1[C@@H]2CCC[C@H]1CC(=O)C2	-5	1	-5	-2	0	5
CC1CCN(CCc2nc3ccccc3[nH]2)CC1	6	2	-4	-6	-4	11
CC(N)C(=O)NC1C2C(=C(O)CC(O)C2O)C(=O)OC1(C)C(Cl)Cl (configuration not stated)	9	0	-3	-9	4	2
CN(C)c1ccc(/C=C2\C(=O)NC(=O)N(Cc3ccc(F)cc3)C2=O)cc1	0	2	-3	5	2	8
CC(C)(C)c1ccc(CSc2cnn(C(C)(C)C)c(=O)c2Cl)cc1	-4	12	-12	11	12	28*
CCOC(=O)C1(c2ccccc2)CCN(CCC(C#N)(c2ccccc2)c2ccccc2)CC1	-10	-1	-19	-7	1	21
CCOC(=O)[C@]12Cc3cc(C)ccc3[C@H]1N(C1CCCCC1)C(=O)c1ccccc12	-3	3	9	20	27*	6
CN(Cc1cccc(-c2ccncc2)c1)C(=O)Oc1ccccc1Cc1ccccc1	-15	17	-22	37*	2	43*
CCC(CC)C1C(C#N)=C(N)Oc2c1c(=O)oc1ccccc21 (configuration not stated)	0	11	-2	-2	3	2
CC1(C)CCCN1CCC(C(N)=O)(c1ccccc1)c1ccccc1	-10	0	-36	98*	-11	99*
CN1C(=O)N(C)C(=O)C2(Cc3c(ccc4ccccc34)N(C)C2)C1=O	7	2	28*	5	-6	-3
O=[N+]([O-])c1cc(O)c(O)c([N+](=O)[O-])c1	0	1	-4	5	0	8
COC(=O)C1=C(c2ccc(-c3ccccc3)c(F)c2)C[C@@H]2CC[C@H]1N2C(=O)NCC1CC1	5	3	-2	-1	0	12
C(=NC12CN3CN(CN(C3)C1)C2)c1cccnc1	19*	1	14	3	0	-3
O=C(Nc1ccc(F)cc1)c1c(O)c2c(n(Cc3ccccc3)c1=O)CCCC2	21*	2	-3	14	-1	-7
CCOC(=O)[C@]12Cc3cc(Cl)ccc3[C@H]1N(C1CCCCC1)C(=O)c1cc(OC)ccc12	-9	1	6	77*	51*	18
O=C(NCC1=C(c2cccc3ccccc23)C[C@@H]2CC[C@H]1N2Cc1ccco1)c1ccc([N+](=O)[O-])cc1	-8	3	-6	8	-3	9
CC(C)N(CCC(C(N)=O)(c1ccccc1)c1ccccn1)C(C)C (configuration not stated)	-16	0	-18	22	-2	39*!
COc1ccc(OC)c(N=Cc2c(O)[nH]c(=O)[nH]c2=O)c1	13	0	3	-10	2	-6
c1ccc2c(c1)Sc1ccccc1N2CC1CN2CCC1CC2 (configuration not stated)	-16	1	-19	98*	-1	98*
O=[N+]([O-])c1cc(-n2cnnn2)c(O)c([N+](=O)[O-])c1	30*	1	10	3	1	4
SMILES	CHRM4 PAM	M4 ag	CHRM5 PAM	M4 antag	CHRM5 agonist	M5 antag
c1ccc(C(OCCN2CCN(c3ncccn3)CC2)c2ccccc2)cc1	-6	3	-21	-4	-16	23
O=C1NC(=O)N(Cc2ccc(F)cc2)C(=O)/C1=C\c1ccoc1	0	7	-13	-10	25*	12
COc1ccc(C(=O)CC2(CC(=O)c3ccc(OC)cc3)C(=O)N(C)C(=O)N(C)C2=O)cc1	-2	0	3	6	0	-5
Clc1ccc(C(OCCN2CCCCC2)c2ccccc2)cc1 (configuration not stated)	-19	5	-18	38*	-1	57*
CCOC(=O)[C@]12Cc3ccc(C)cc3[C@H]1N(C1CCCCC1)C(=O)c1cc(OC)ccc12	5	-2	16	21	18	4
O=C(Nc1cccnc1)c1c(O)c2c(n(Cc3ccccc3)c1=O)CCCC2	0	0	1	1	-3	-5
CC(C)(C)c1cc(OC(=O)Cc2ccccc2)ccc1O	-4	-1	19*	-3	0	-5
O=C1/C(=C\c2cccnc2)N2CCC1CC2	-6	1	0	-2	-4	11
Clc1ccc(C(c2ccc(Cl)cc2)n2cc[n+](CC(OCc3ccc(Cl)cc3Cl)c3ccc(Cl)cc3Cl)c2)cc1 (configuration not stated)	-5	1	-12	1	-2	16
O=C(Cc1ccccc1)Oc1cccc(N2C(=O)CCC2=O)c1	-3	0	-5	1	5	-1
CN1C(=O)N(C)C(=O)C(NS(=O)(=O)c2ccc(N)cc2)(c2ccccc2)C1=O	3	2	-4	-24	-7	-6
N#CC1=C(N)Oc2c(c(=O)oc3ccccc23)C1c1cccnc1 (configuration not stated)	13	-1	20*	0	-3	-11
CC(Cc1ccccc1Sc1ccc(O)cc1)N(C)C (configuration not stated)	-20	4	-21	42*	-5	91*
COc1ccccc1Sc1ccccc1CC(C)N (configuration not stated)	9	10	2	8	-5	8
COc1cccc(CNCCc2cccc(F)c2)c1OC	0	2	3	-5	-3	-7
C=CC(=O)OCCO	2	1	-3	0	3	6
CN1CCN2c3ccc(N)cc3CC3(C(=O)NC(=O)NC3=O)C2C1 (configuration not stated)	2	1	14	-1	3	-3
C=CCn1c(O)c(C(CC)=Nc2ccccc2NC(C)=O)c(=O)[nH]c1=O	28*	1	2	12	-1	-7
CC(Cc1ccccc1Sc1ccccc1)N(C)C (configuration not stated)	-40	3	-21	92*	-7	99*

Assay outcomes deposited in PubChem by The Scripps Research Institute Molecular Screening Center.
